CYP2C9 activ – activators of human CYP2C9. P11712. recombinant CYP2C9, luciferin-H conversion, luminescence; hits give high values; factor 1 = untreated enzyme, 0 = blocked. activation factor at 5 µM. 1.4% of 96,000 active;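 active = activation factor of 2 or more for CYP2C9 at a 5 µM dose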;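 also: 0 = sulfaphenazole-blocked wells and 1 = vehicle-only wells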
Target sequence (P11712 whole entry, looked up): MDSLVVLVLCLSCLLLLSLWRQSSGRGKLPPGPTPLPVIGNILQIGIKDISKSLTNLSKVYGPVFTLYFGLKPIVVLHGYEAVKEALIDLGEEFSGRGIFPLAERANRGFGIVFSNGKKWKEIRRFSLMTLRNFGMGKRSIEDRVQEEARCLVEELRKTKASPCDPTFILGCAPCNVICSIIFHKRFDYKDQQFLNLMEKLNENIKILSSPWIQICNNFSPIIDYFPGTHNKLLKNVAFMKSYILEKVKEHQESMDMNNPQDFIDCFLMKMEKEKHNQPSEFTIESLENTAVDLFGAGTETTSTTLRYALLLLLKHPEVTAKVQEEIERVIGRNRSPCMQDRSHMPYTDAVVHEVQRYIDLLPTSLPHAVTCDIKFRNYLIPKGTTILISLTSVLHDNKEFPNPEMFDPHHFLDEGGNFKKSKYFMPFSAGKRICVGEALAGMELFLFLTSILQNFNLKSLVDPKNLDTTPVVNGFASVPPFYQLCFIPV
CYP2C19 inh – inhibitors of human CYP2C19; P33261; CYP2C19 Supersomes, luciferin-H EGE luminescence, 30 min; inhibition, % at 5 µM; 21% of 96,000 active;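 active = CYP2C19 inhibition above a set limit at 5 µM in the primary screen, cut at about 50% in these data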;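 also: plate controls were negative control wells for no effect and 2.5 mM tranylcypromine positive control for full effect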
Ecoli WT expand – blocks growth of wild type E. coli BW25113. OD600 absorbance. growth inhibition, % at 100 µM. 0.15% of 98,000 active. AID 710;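 active = growth inhibition above about 50% at one test dose, limit read from the data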;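 also: growth measured after 20 h incubation at 37 °C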
CYP2C9 inh – human CYP2C9 inhibition; AID 777; 20% of 96,000 active; inhibition, % at 5 µM; P11712; CYP2C9 Supersomes, luciferin-H conversion, luminescence;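 active = blocking of liver enzyme CYP2C9 beyond about 50% at 5 µM, limit read from the data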
CYP2C19 act – increases human CYP2C19 enzyme activity. P33261. activation factor at 5 µM. 96,000 tested, under 10 active. recombinant CYP2C19, luciferin-H EGE luminescence; hits give high values; 0 = fully inhibited enzyme, 1 = untreated enzyme;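 active = activation factor of at least 2 at 5 µM in the primary screen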;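 also: 0 = wells with 2.5 mM tranylcypromine and 1 = vehicle-only wells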
Ecoli tolC – growth inhibitors of E. coli BW25113 tolC mutant. AID 573. OD615. growth inhibition, % at 10 µM (by protocol). 2.2% of 65,000 active;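 active = growth inhibition at or above a cutoff equal to the mean over every tested compound plus 3 SD, cut at about 60% in these data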;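 also: growth measured after 20 h incubation at 37 °C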
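Test system – E. coli BW25113 ΔtolC::kan, tolC deletion mutant strain · Detection – OD at 615 nm · Buffer or medium – LB with kanamycin 50 µg/mL · Times – 20 h compound exposure of bacteria at 37 °C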
* marks the source's active call; other numbers are inactive results; . = no result given. An excerpt weighted towards active compounds, which were near 29% of everything screened.

SMILES	CYP2C9 activ	CYP2C19 inh	Ecoli WT expand	CYP2C9 inh	CYP2C19 act	Ecoli tolC
CCOc1cc(C2CC(=O)N3CN(C4CCCCC4)CSC3=C2C#N)ccc1O (stereo not drawn)	0.2	53*	3	82*	0.5	1
CN(C)c1cccc(-c2nnc(SCCCC#N)o2)c1	1.1	13	6	-9	0.9	2
O=C1OCC(CO)(CO)N=C1NNc1cc(Cl)ccc1Cl	0.4	77*	1	56*	0.2	.
Cc1cc2nc(C3CCN(CC4COc5ccccc5O4)CC3)[nH]c2cc1C (stereo not drawn)	0.6	54*	10	41	0.5	48
CC(=O)NC(Cc1ccc(C(C)C)cc1)C(=O)NC1CCN(c2nc(C)cc(C)n2)CC1 (stereo not drawn)	1.4	60*	-8	-35	0.4	.
COc1ccc(/C=C2\CCc3ccccc3C2=O)cc1Cn1nc(C)cc1C	0.5	90*	-12	53*	0.1	.
CCCCOC(=O)n1c(=O)oc2ccccc21	1.1	15	4	-14	0.8	-19
O=C(Nc1ccccc1)N1CCCC(c2nc(-c3ccc(F)cc3)no2)C1 (stereo not drawn)	0.5	36	-14	48	0.6	.
c1ccc(-c2ccc(-c3nc(-c4ccncc4)no3)cc2)cc1	0.3	80*	-4	72*	0.2	4
Cc1cc(C(=O)NCc2cc(C(=O)O)oc2C)c(C)o1	1	-6	2	1	1.1	-7
COC(=O)C1=NN(c2ccc(C)cc2)C2(S1)SC(C(C)=O)=C(C)N2c1ccccc1 (stereo not drawn)	0.4	58*	-16	59*	0.4	.
CC(C)(C)c1ccc(OCCNC(=O)c2ncn[nH]2)cc1	0.5	75*	4	53*	0.2	.
CCOC(=O)Cc1csc(NC(=O)c2ccc(S(=O)(=O)N3CCCC3)cc2)n1	0.1	79*	2	88*	0.2	30
Cc1sc(NC(=O)c2ccccc2)c(C(=O)N2CCN(C)CC2)c1C	1	-1	8	-3	1	-5
COc1ccc(OC)c(S(=O)(=O)NCc2cccnc2)c1	1.3	13	6	-30	0.9	-5
Cc1cc(Cl)cc(Br)c1OCCCCn1cncn1	0.3	98*	-5	73*	0	9
COc1ccc(S(=O)(=O)N(CC(=O)N2CCCC2)Cc2ccccc2)cc1	0.8	42	-2	23	0.6	7
CC(C)(C)C(=O)NC1CCN(S(=O)(=O)c2ccc(C(F)(F)F)cc2)CC1	1	76*	1	-3	0.2	.
COc1cc(OC)c(NS(=O)(=O)c2coc(C(N)=O)c2)cc1Cl	0.8	96*	6	17	0	-9
O=C(Nc1ccc(-n2cnnn2)cc1)C1CCCCC1	0.7	33	1	31	0.7	.
Cc1ccc(-n2c(C)cc(C(=O)CSc3nnnn3C)c2C)cc1	0.4	53*	-9	61*	0.5	24
Cc1ccc(S(=O)(=O)CCCS(=O)(=O)c2ccc(C)cc2)cc1	0.6	52*	-5	38	0.5	.
CCC(CC)C(=O)NCCc1cc2c(C)ccc(C)c2[nH]c1=O	.	.	.	.	.	-3
Cc1cccc(S(=O)(=O)Nc2ccc(C)c3c2OC(C)(C)C3)c1	2.1*	97*	4	-111	0	.
CCOc1[nH]n(-c2ccccc2)c(=O)c1C=Nc1ccc(Cl)cc1	1	-22	-3	1	1.2	.
SMILES	CYP2C9 activ	CYP2C19 inh	Ecoli WT expand	CYP2C9 inh	CYP2C19 act	Ecoli tolC
Cc1cc(NC(=O)COC(=O)c2c(C)nn(-c3ccccc3)c2C)no1	0.7	26	-2	29	0.7	12
Cn1c(Sc2ccc(Cl)cc2)c(C=O)c2ccccc21	0	4	-3	96*	1	.
CCOC(=O)COc1ccc2c(c1)C(=O)CC1(CCN(C(C)=O)CC1)O2	1	-7	4	-1	1.1	5
COc1ccccc1N(CN1CCCC1=O)C(=O)c1c(F)cccc1F	0.2	28	0	76*	0.7	-4
O=C(Nc1ccccc1C(=O)NCCc1ccccc1)c1ccco1	0.3	54*	-1	71*	0.5	.
O=C(Nc1ccc2c(c1)OCCO2)c1ccc(CN2CCOCC2)cc1	1	2	-1	-1	1	-16
COc1cccc(-c2cc3c(=O)n(-c4ccccc4)c(=S)[nH]c3s2)c1	0.9	-13	-8	7	1.1	.
CC(C)(C)c1[nH]nc2c1C(c1ccncc1)C(C#N)=C(N)O2 (stereo not drawn)	0.3	60*	-2	72*	0.4	-12
COc1ccc(NC(=O)CSc2ccc3c(c2)OCCO3)cc1OC	0.4	46	-1	64*	0.5	.
CCCCOc1ccc(C(=O)NCc2ccccn2)cc1	0.9	0	10	11	1	20
CC(NC(=O)CN1C(=O)NC(Cc2ccccc2)(Cc2ccccc2)C1=O)C12CC3CC(CC(C3)C1)C2 (stereo not drawn)	0.9	21	-7	8	0.8	.
CCN1C(=O)/C(=C\c2ccc3c(c2)OCO3)C(C(=O)OC)=C1C	0.6	15	-5	39	0.8	.
Cc1cccn2c(=O)c3cc(C(=O)N4CCN(c5ccccc5)CC4)n(C)c3nc12	.	.	.	.	.	3
CCOC(=O)CNC(=O)CSc1nc2sc(C)c(C)c2c(=O)n1C	0.5	70*	-9	50*	0.3	-12
NC(=O)/C=C\C(=O)Nc1cccc(C(F)(F)F)c1	1	11	8	3	0.9	.
N#CC1=C(N)OC(c2ccccc2)=C(C#N)C1c1ccc2c(c1)OCO2 (stereo not drawn)	0.9	6	-1	10	0.9	11
CCN(CC)CC(=O)Nc1ccc(C)cc1Br	0.4	50	14	62*	0.5	-3
Cc1cc(OCc2nn[nH]n2)c2c(-c3ccccc3)cc(=O)oc2c1	0.3	40	-6	71*	0.6	-11
CCOc1ccc2nc(NC(=O)Nc3cccs3)sc2c1	.	.	.	.	.	43
COc1ccccc1-c1nnc2sc(-c3cnccn3)nn12	0.8	75*	9	23	0.3	11
CCOc1ccccc1N1CCN(C(=O)Nc2cccc(Cl)c2)CC1	1.3	45	-4	-27	0.6	29
CCCN(C(=O)c1cccs1)c1nnc(-c2ccncc2)s1	0.5	99*	5	55*	0	13
Cc1oc(C(=O)O)cc1COc1ccc2c3c(c(=O)oc2c1)CCC3	1	-27	2	5	1.3	.
Cc1cc(NC(=O)CSc2cn(C)c3ccccc23)no1	0.9	95*	6	9	0.1	-2
CC(C)(Oc1ccc(Cl)cc1)C(=O)N/N=C/c1cn[nH]c1-c1ccccc1	0.3	72*	4	72*	0.3	.
O=S(=O)(NCC(c1cccnc1)N1CCN(c2ccc(F)cc2)CC1)c1cccs1 (stereo not drawn)	0.4	88*	-2	58*	0.1	-3

Screening data (PubChem BioAssay)
